We go through 54 compounds from ChEMBL document CHEMBL4390639, “Design, Synthesis, and Biological Evaluation of Novel Allosteric Protein Disulfide Isomerase Inhibitors” (J Med Chem, 2019).

Assay [1] can be described thus: Cytotoxicity against human NU04 cells assessed as inhibition of cell growth measured after 72 hrs by MTT assay. In kind it is functional, cell-based. Particulars: Homo sapiens, 72 h; read-out: IC50. In a few lines: (§1)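 A172 and NU04 cells were seeded at 4000 cells/well and U87MG at 5000 cells/well, incubated overnight at 37 °C, 5% CO2, then exposed to compound or vehicle for 72 h. MTT (3 mg/mL) was added for 4 h, formazan was dissolved in DMSO, and absorbance was read at 570 nm. IC50 came from nonlinear regression; mean ± SD of at least three experiments.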
A general note: Formazan colour is commonly taken as a measure of viable cells.

In assay [2] the test system is U-87 MG. The experiment in a line: Cytotoxicity against human U87MG cells assessed as inhibition of cell proliferation at <IC50 treated for 24 hrs and measured after 10 days by colony formation assay relative to control.
In assay [3] the target is T1, Protein disulfide-isomerase (Homo sapiens, UniProt P07237). The experiment in a line: Inhibition of recombinant human N-terminal His-tagged PDI expressed in Escherichia coli BL21 (DE3) pLysS assessed as reduction in enzyme-mediated bovine insulin aggregation.
Assay [4] concerns U-87 MG. The experiment in a line: Cytotoxicity against human U87MG cells assessed as inhibition of cell growth measured after 72 hrs by MTT assay. In kind it is functional, cell-based, U-87MG ATCC. Conditions: Homo sapiens, U-87 MG, 72 h; read-out: IC50. The method in brief:
as §1

The next assay concerns A 172. The experiment in a line: Cytotoxicity against human A172 cells assessed as inhibition of cell growth measured after 72 hrs by MTT assay. In kind it is functional, cell-based. Particulars: Homo sapiens, A 172, 72 h; read-out: IC50. The method in brief: as §1
Assay [5] concerns U-87 MG. The experiment in a line: Cytotoxicity against human U87MG cells assessed as inhibition of cell proliferation at <IC50 measured after 72 hrs by MTT assay relative to control. In kind it is functional, U-87MG ATCC.
The target of assay [6] is T1, Protein disulfide-isomerase. The experiment in a line: Inhibition of recombinant human N-terminal His-tagged PDI expressed in Escherichia coli BL21 (DE3) pLysS at 100 uM measured after 1 hr by ANS dye based fluorescence spectra analysis. The method in brief: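 ANS spectral scan: PDI incubated with 100 μM compounds or matching DMSO in TBS for 1 h at 37 °C. ANS then added and incubated 20 min at 25 °C in the dark. Fluorescence spectrum recorded with excitation 370 nm, emission 400–700 nm.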
Target sequence in this assay (P07237 18-508 limits assumed): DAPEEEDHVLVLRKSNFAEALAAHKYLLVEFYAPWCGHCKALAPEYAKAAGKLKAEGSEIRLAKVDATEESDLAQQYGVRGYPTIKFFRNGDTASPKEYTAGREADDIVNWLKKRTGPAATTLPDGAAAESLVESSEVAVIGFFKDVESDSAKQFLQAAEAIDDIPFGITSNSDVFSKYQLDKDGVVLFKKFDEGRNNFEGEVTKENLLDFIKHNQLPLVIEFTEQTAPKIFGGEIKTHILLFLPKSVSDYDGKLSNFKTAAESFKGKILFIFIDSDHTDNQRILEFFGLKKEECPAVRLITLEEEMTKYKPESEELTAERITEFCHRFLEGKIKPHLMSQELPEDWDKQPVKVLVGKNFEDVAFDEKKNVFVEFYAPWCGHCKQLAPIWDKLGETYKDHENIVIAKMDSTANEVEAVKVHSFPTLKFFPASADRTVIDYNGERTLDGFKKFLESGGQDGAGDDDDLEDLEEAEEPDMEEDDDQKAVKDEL

Activity calls are given as the source filed them. No cut-off for these calls is given here. Bounds are passed on as bounds.

What is called IC50 is the concentration that inhibits the measured activity by half. On to `COC(=O)c1cccc(/C=C/C(=O)c2ccc(CO)c(Br)c2)c1`, for which the IC50 in assay [1] was found to be 17.2 µM; in assay [3] it was 0.13 µM; in the assay on U-87 MG [4], 13.6 µM; in the assay on A 172, 20.6 µM. In addition, the “inhibition (INH)” value in the assay on U-87 MG [2] was more than 50%.
Regarding `CCN(CC)S(=O)(=O)c1ccc(C(=O)/C=C/c2cccc(O)c2)cc1`, the IC50 in assay [1] was found to be 19.2 µM; in assay [3], 1.29 µM; with U-87 MG [4], 40.7 µM; with A 172 it was 31.2 µM. For the same compound, the “inhibition (INH)” value in the assay on U-87 MG [2] is more than 50%.
With `CCCN(CCC)S(=O)(=O)c1ccc(C(=O)/C=C/c2cccc(C(=O)OC)c2)cc1`, in assay [3], the IC50 was more than 100 µM.
Still for that read-out and setting: the result for `O=C(/C=C/c1ccc(C(F)(F)F)cc1)c1ccc(O)cc1` reads 2.56 µM; that for `COC(=O)c1cccc(/C=C/C(=O)c2ccc(OC)c(O)c2)c1`, 47.8 µM.
Still for that read-out and setting: the figure for `O=C(O)c1cccc(/C=C/C(=O)c2cccc(O)c2)c1` is 10.2 µM; for `CC1(C)OB(c2ccc(/C=C/C(=O)c3ccccc3)cc2)OC1(C)C` it is 2.2 µM.
Turning to `O=C(/C=C/c1ccc(-n2cnc3ccccc32)cc1)c1cccc(O)c1`, the IC50 was 9.9 µM in assay [1], 0.23 µM in assay [3], 10.8 µM with U-87 MG [4] and 10.7 µM in the assay on A 172. Also, the “inhibition (INH)” value in the assay on U-87 MG [5] is more than 50%.
On to `COc1ccc(C(=O)/C=C/c2cccc(C(=O)O)c2)cc1O`, for which, in assay [3], the IC50 is more than 100 µM.
For the compound `O=C(/C=C/c1ccc(B(O)O)cc1)c1ccccc1`, the IC50 came out at 22.9 µM in assay [1], 1.25 µM in assay [3], 31.2 µM in the assay on U-87 MG [4] and 32.1 µM in the assay on A 172. Moreover, in the assay with U-87 MG [5], the “inhibition (INH)” value is listed as more than 50%.
For `O=C(O)c1cccc(/C=C/C(=O)c2ccc(O)c(F)c2)c1`, in assay [3], the IC50 turned out to be 9.1 µM.
The same measure, in the same setting: the figure for `COc1cc(C(=O)/C=C/c2cccc(C#N)c2)ccc1O` is 2.72 µM; for `COc1cccc(C(=O)/C=C/c2cccc(C#N)c2)c1` it is 8.13 µM.
For the compound `CCCN(CCC)S(=O)(=O)c1ccc(C(=O)/C=C/c2cccc(C#N)c2)cc1`, the IC50 in assay [1] stood at 26.6 µM; in assay [3], 0.82 µM; with U-87 MG [4], 25.6 µM; in the assay on A 172, 35 µM. Besides, the “inhibition (INH)” value in the assay on U-87 MG [5] was more than 50%.
Take `O=C(/C=C/c1ccccc1O)c1ccccc1O`: in assay [3], the inhibition result is “inactive”.
`N#Cc1cccc(/C=C/C(=O)c2ccc(N3CCOCC3)cc2)c1`: in assay [3], the IC50 is more than 500 µM.
Same read-out and setting: the figure for `COc1ccc(/C=C/C(=O)c2ccc(NC(=O)c3cccs3)cc2)cc1` is more than 500 µM.
Consider `N#Cc1ccc(/C=C/C(=O)c2ccc(O)c(F)c2)cc1`, for which the IC50 amounted to 15.8 µM in assay [1], 0.21 µM in assay [3], 29 µM in the assay with U-87 MG [4] and 28.4 µM in the assay on A 172. The “inhibition (INH)” value with U-87 MG [5] is listed as more than 50%.
As to `N#Cc1ccc(/C=C/C(=O)c2ccc(O)cc2)cc1`, the IC50 is 12.8 µM in assay [1], 0.74 µM in assay [3], 15.1 µM in the assay with U-87 MG [4] and 20 µM with A 172. In addition, the “inhibition (INH)” value in the assay on U-87 MG [2] is listed as more than 50%.
`O=C(O)c1cccc(/C=C/C(=O)c2ccc(N3CCOCC3)cc2)c1`: in assay [3], the IC50 was more than 100 µM.
On the same count and under the same terms, the figure for `N#Cc1cccc(/C=C/C(=O)c2ccc(F)cc2O)c1` is 2.37 µM; for `N#Cc1cccc(/C=C/C(=O)c2ccc(Br)cc2)c1` it is 1.66 µM.
Regarding `N#Cc1cccc(/C=C/C(=O)c2ccc(S(=O)(=O)Nc3ccccc3)cc2)c1`, the IC50 was 18.7 µM in assay [1], 1.11 µM in assay [3], 48.5 µM in the assay on U-87 MG [4] and 28.9 µM in the assay with A 172. In addition, the “inhibition (INH)” value with U-87 MG [5] is listed as more than 50%.
Regarding `O=C(/C=C/c1cccc(O)c1)c1ccccc1O`, in assay [3], the inhibition entry was “inactive”.
On the same count and under the same terms, the result for `O=C(/C=C/c1ccc(O)cc1)c1ccccc1O` reads “inactive”.
With `N#Cc1cccc(/C=C/C(=O)c2ccc(B(O)O)cc2)c1`, the IC50 was 13 µM in assay [1], 0.83 µM in assay [3], 24.3 µM in the assay with U-87 MG [4] and 20.2 µM with A 172. For the same compound, the “inhibition (INH)” value with U-87 MG [5] was more than 50%.
Regarding `O=C(/C=C/c1ccc(Br)cc1)c1cccc(O)c1`, the IC50 in assay [1] stood at 26.2 µM; in assay [3], 0.4 µM; with U-87 MG [4], 76.3 µM; in the assay on A 172, 67.8 µM. In the assay with U-87 MG [2], the “inhibition (INH)” value is more than 50%.
As to `O=C(O)c1cccc(/C=C/C(=O)c2ccc(NS(=O)(=O)c3ccc([N+](=O)[O-])cc3)cc2)c1`, in assay [3], the IC50 stood at 4 µM.
On the same count and under the same terms, the figure for `O=C(O)c1cccc(/C=C/C(=O)c2ccc(O)c(C(F)(F)F)c2)c1` is 4.09 µM.
In the case of `O=C(/C=C/c1cccc(O)c1)c1ccc(NS(=O)(=O)c2cccs2)cc1`, in assay [3], the IC50 was 11.1 µM.
With `O=C(/C=C/c1ccccc1C(F)(F)F)c1ccc(O)cc1`, the IC50 in assay [3] is 1.67 µM.
Same read-out and setting: the result for `O=C(/C=C/c1cccc(O)c1)c1ccc(NC(=O)c2cccs2)cc1` reads 5.74 µM; that for `N#Cc1cccc(/C=C/C(=O)c2ccc(NS(=O)(=O)c3ccc([N+](=O)[O-])cc3)cc2)c1`, 8.51 µM.
Still for that read-out and setting: the figure for `N#Cc1ccc(/C=C/C(=O)c2ccc(F)cc2O)cc1` is 1.8 µM; for `N#Cc1cccc(/C=C/C(=O)c2ccc(Cl)c(F)c2)c1` it is more than 500 µM.
On the same count and under the same terms, the result for `COc1ccc(/C=C/C(=O)c2ccc(O)cc2)cc1` reads 1.74 µM.
As to `N#Cc1cccc(/C=C/C(=O)c2cnccn2)c1`, the IC50 in assay [3] was more than 500 µM. Also, the inhibition result in assay [6] is “inactive”.
With `COC(=O)c1cccc(/C=C/C(=O)c2ccc(O)cc2)c1`, the IC50 in assay [1] amounted to 30.6 µM; in assay [3] it was 0.4 µM; in the assay with U-87 MG [4], 28.8 µM; with A 172 it was 32.3 µM. The “inhibition (INH)” value with U-87 MG [5] is more than 50%.
As for `N#Cc1cccc(/C=C/C(=O)c2cccc(O)c2)c1`, the IC50 in assay [3] stood at 1.87 µM.
For `CCCCN(CCCC)S(=O)(=O)c1ccc(C(=O)/C=C/c2cccc(C(=O)OC)c2)cc1`, the IC50 in assay [3] was more than 100 µM.
On the same count and under the same terms, the figure for `O=C(/C=C/c1cccc(C(F)(F)F)c1)c1cnccn1` is 9.57 µM.
Turning to `N#Cc1ccc(/C=C/C(=O)c2ccc(O)c(C(F)(F)F)c2)cc1`, the IC50 in assay [1] came to 10.4 µM; in assay [3], 1.11 µM; in the assay with U-87 MG [4] it was 26.4 µM; in the assay with A 172 it was 33.7 µM. Further, the “inhibition (INH)” value with U-87 MG [5] was more than 50%.
With `N#Cc1cccc(/C=C/C(=O)c2ccc(O)c(C(F)(F)F)c2)c1`, in assay [3], the IC50 was 2 µM.
On the same count and under the same terms, the result for `N#Cc1cccc(/C=C/C(=O)c2ccc(N)cc2)c1` reads more than 500 µM.
As to `CCCCN(CCCC)S(=O)(=O)c1ccc(C(=O)/C=C/c2cccc(C#N)c2)cc1`, the IC50 in assay [1] was 15.5 µM; in assay [3] it was 1.34 µM; with U-87 MG [4], 17 µM; in the assay on A 172, 67.3 µM. For the same compound, the “inhibition (INH)” value with U-87 MG [5] is given as more than 50%.
As for `N#Cc1ccc(/C=C/C(=O)c2ccc(F)c(O)c2)cc1`, the IC50 in assay [3] amounted to 1.83 µM.
With `COc1ccc(C(=O)/C=C/c2cccc(C#N)c2)cc1O`, the IC50 in assay [3] turned out to be 10.9 µM.
Turning to `O=C(/C=C/c1cccc(O)c1)c1ccc(OC(=O)c2cccs2)cc1`, the IC50 in assay [3] turned out to be 1.75 µM.
Still for that read-out and setting: the figure for `N#Cc1cccc(/C=C/C(=O)c2ccc(N3CCCCC3)cc2)c1` is more than 500 µM; for `Nc1ccc(C(=O)/C=C/c2cccc(C(=O)O)c2)cc1` it is more than 100 µM.
For `COC(=O)c1cccc(/C=C/C(=O)c2ccc(O)c(C(F)(F)F)c2)c1`, the IC50 was 10.3 µM in assay [1], 0.49 µM in assay [3], 11.6 µM in the assay on U-87 MG [4] and 35 µM in the assay on A 172. In addition, the “inhibition (INH)” value in the assay on U-87 MG [2] was more than 50%.
For the compound `COc1ccc(C(=O)/C=C/c2cccc(C#N)c2)cc1OC`, the IC50 in assay [3] is more than 100 µM.
With `COC(=O)c1cccc(/C=C/C(=O)c2ccc(NS(=O)(=O)c3ccc([N+](=O)[O-])cc3)cc2)c1`, in assay [3], the IC50 is more than 100 µM.
The same measure, in the same setting: the result for `O=C(/C=C/c1cccc(C(F)(F)F)c1)c1ccc(O)cc1` reads 1.56 µM.
